Reference: paper PMC9041536 (RSC Advances, 2021)

How the values were obtained:
[1] = system: human lung carcinoma (A-549); experiment: SRB cytotoxicity assay, A-549; type: cell-based; conditions: A549, 72 h, read-out: Cytotoxicity (IC50) A-549
[2] = system: human colorectal adenocarcinoma (HT-29); experiment: SRB cytotoxicity assay, HT-29; type: cell-based; conditions: HT-29, 72 h, read-out: Cytotoxicity (IC50) HT-29
[3] = system: human squamous cell carcinoma (FaDu); experiment: SRB cytotoxicity assay, FaDu; type: cell-based; conditions: 72 h, read-out: Cytotoxicity (IC50) FaDu
[4] = SRB cytotoxicity assay, normal cell line CL; type: cell-based; conditions: human, CL cells (normal liver hepatic cell line)
[5] = system: human intrahepatic cholangiocarcinoma (KKU-M213); experiment: SRB cytotoxicity assay, KKU-M213; type: cell-based; conditions: KKU-M213, 72 h, read-out: Cytotoxicity (IC50) KKU-M213
[6] = system: human mammary gland adenocarcinoma (MDA-MB-231); experiment: SRB cytotoxicity assay, MDA-MB-231; type: cell-based; conditions: MDA-MB-231, 72 h, read-out: Cytotoxicity (IC50) MDA-MB-231
[7] = system: human neuroblastoma (SH-SY5Y); experiment: SRB cytotoxicity assay, SH-SY5Y; type: cell-based; conditions: for IC50: Homo sapiens, SH-SY5Y, 72 h, read-out: Cytotoxicity (IC50) SH-SY5Y
[8] = system: six cancer cell lines, KKU-M213, FaDu, HT-29, MDA-MB-231, A-549, and SH-SY5Y; experiment: SRB cytotoxicity assay, all tested cancer cell lines; type: cell-based, human; conditions: for Cytotoxicity (in words): under tested concentrations (0.1–50 μM)
Outline: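 Sulforhodamine B assay, slightly modified, with ellipticine as positive control. Compounds were in 10% DMSO and tested over 0.1–50 μM. Cells exposed for 72 h at 37 °C, 5% CO2, humidified. Fixed with 10% TCA, stained with 0.4% SRB, unbound dye washed off with 1% acetic acid, bound dye solubilised in 10 mM Tris base (pH 10.5). A510 read. IC50 is the concentration giving 50% growth inhibition.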

E. coli (ATCC 25922) = experiment: Agar well diffusion method, E. coli; type: cell-based; conditions: Escherichia coli, ATCC25922, read-out: zone of inhibition E. coli
Outline: (§1)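 Bacteria swabbed onto Mueller–Hinton agar, then 6 mm wells cut with a sterile cork borer. Each well received 20 µL of test compound dissolved in DMSO at 5 mg mL−1. Plates held 30 min in a refrigerator for diffusion, then incubated at 37 °C for 16–20 h. Inhibition zone measured in mm. Negative control: 10% DMSO.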

[9] = system: P. aeruginosa (ATCC 27853); experiment: Agar well diffusion method, P. aeruginosa; type: cell-based; conditions: Pseudomonas aeruginosa, ATCC27853, read-out: zone of inhibition P. aeruginosa
Outline: as §1

S. aureus (ATCC 25923) = experiment: Agar well diffusion method, S. aureus; type: cell-based; conditions: Staphylococcus aureus, ATCC25923, read-out: zone of inhibition S. aureus
Outline: as §1

C=CCOc1c(C)c(O)c(C(=O)/C=C/c2ccccc2)c(OC)c1C [Compound 2i, 2′-Hydroxy-4′-allyloxy-6′-methoxy-3′,5′-dimethylchalcone]
IC50 [1]: 36.7 µM | IC50 [2]: 34.6 µM | IC50 [3]: 29 µM | IC50 at 72 h [4]: 31.7 µM | IC50 [5]: 31.3 µM | IC50 [6]: 39.1 µM | IC50 [7]: 28.2 µM

Cc1c2ccncc2c(C)c2c1[nH]c1ccccc12 [Ellipticine, reference compound]
IC50 [1]: 1.14 µM | IC50 [2]: 2.15 µM | IC50 [3]: 2.03 µM | IC50 at 72 h [4]: 2.07 µM | IC50 [5]: 2.4 µM | IC50 [6]: 2.8 µM | IC50 [7]: 2.64 µM

COc1c(C)c(OS(=O)(=O)c2ccc3ccccc3c2)c(C)c(O)c1C(=O)/C=C/c1ccccc1 [Compound 2n, 2′-Hydroxy-4′-(2-naphthalenesulfonyl)oxy-6′-methoxy-3′,5′-dimethylchalcone]
IC50 [1]: > 50 µM | IC50 [2]: 24.7 µM | IC50 [3]: 21.1 µM | IC50 at 72 h [4]: 30.4 µM | IC50 [5]: 27.8 µM | IC50 [6]: 39.8 µM | IC50 [7]: 16.4 µM

COc1c(C)c(OC(C)=O)c(C)c(O)c1C(=O)/C=C/c1ccccc1 [Compound 2f, 2′-Hydroxy-4′-acetyloxy-6′-methoxy-3′,5′-dimethylchalcone]
IC50 [1]: > 50 µM | IC50 [2]: 38.6 µM | IC50 [3]: 36.5 µM | IC50 at 72 h [4]: 31 µM | IC50 [5]: 43 µM | IC50 [6]: 40.3 µM | IC50 [7]: 28.6 µM

COc1c(C)c(OC)c(C(=O)/C=C/c2ccccc2)c(OC)c1C [Compound 5g, 2′,4′,6′-Trimethoxy-3′,5′-dimethylchalcone]
IC50 [1]: 22.7 µM | IC50 [2]: 21.9 µM | IC50 [3]: 19.3 µM | IC50 at 72 h [4]: 18.7 µM | IC50 ([8]; Homo sapiens, read-out: IC50 on all tested cancer cell lines): 12.6 to 29.8 µM | Cytotoxicity (in words) [8]: moderate cytotoxicity | IC50 [5]: 23.5 µM | IC50 [6]: 29.8 µM | IC50 [7]: 12.6 µM

COc1c(C)c(OC(=O)c2ccc(C)cc2)c(C)c(O)c1C(=O)/C=C/c1ccccc1 [Compound 2l, 2′-Hydroxy-4′-(p-toluoyloxy)-6′-methoxy-3′,5′-dimethylchalcone]
IC50 [1]: 22.4 µM | IC50 [2]: 26.8 µM | IC50 [3]: 22.1 µM | IC50 at 72 h [4]: 25.4 µM | IC50 [5]: 28.9 µM | IC50 [6]: 25.1 µM | IC50 [7]: 15.6 µM

COc1c(C)c(OC(C)=O)c(C)c(OC(C)=O)c1C(=O)/C=C/c1ccccc1 [Compound 5f, 2′,4′-Diacetyloxy-6′-methoxy-3′,5′-dimethylchalcone]
IC50 [1]: 15.4 µM | IC50 [2]: 36.5 µM | IC50 [3]: 33.6 µM | IC50 at 72 h [4]: 27.4 µM | Cytotoxicity (in words) [8]: poor cytotoxicity | IC50 [5]: 28 µM | IC50 [6]: 29.8 µM | IC50 [7]: 18.8 µM

CCCC(=O)Oc1c(C)c(O)c(C(=O)/C=C/c2ccccc2)c(OC)c1C [Compound 2a, 2′-Hydroxy-4′-butyryloxy-6′-methoxy-3′,5′-dimethylchalcone]
IC50 [1]: > 50 µM | IC50 [2]: 35.8 µM | IC50 [3]: 31.2 µM | IC50 at 72 h [4]: 32.8 µM | IC50 [5]: 30.1 µM | IC50 [6]: 38.2 µM | IC50 [7]: 27.6 µM

CCCCCCCCCC(=O)Oc1c(C)c(O)c(C(=O)/C=C/c2ccccc2)c(OC)c1C [Compound 2d, 2′-Hydroxy-4′-caprinoyloxy-6′-methoxy-3′,5′-dimethylchalcone]
IC50 [1]: > 50 µM | IC50 [2]: > 50 µM | IC50 [3]: 34.7 µM | IC50 at 72 h [4]: 41.9 µM | IC50 [5]: > 50 µM | IC50 [6]: 36.7 µM | IC50 [7]: 24.8 µM

COc1c(C)c(OC(=O)c2ccccc2)c(C)c(O)c1C(=O)/C=C/c1ccccc1 [Compound 2k, 2′-Hydroxy-4′-benzoyloxy-6′-methoxy-3′,5′-dimethylchalcone]
IC50 [1]: 41.3 µM | IC50 [2]: 32.5 µM | IC50 [3]: 37.9 µM | IC50 at 72 h [4]: > 50 µM | IC50 [5]: > 50 µM | IC50 [6]: > 50 µM | IC50 [7]: 20.2 µM

CCCCCCCC(=O)Oc1c(C)c(O)c(C(=O)/C=C/c2ccccc2)c(OC)c1C [Compound 2c, 2′-Hydroxy-4′-capryloyloxy-6′-methoxy-3′,5′-dimethylchalcone]
IC50 [1]: > 50 µM | IC50 [2]: 26.6 µM | IC50 [3]: 20.6 µM | IC50 at 72 h [4]: 25.2 µM | IC50 [5]: 24.4 µM | IC50 [6]: 25.9 µM | IC50 [7]: 18 µM

COc1c(C)c(OCc2ccccc2)c(C)c(O)c1C(=O)/C=C/c1ccccc1 [Compound 2h, 2′-Hydroxy-4′-benzyloxy-6′-methoxy-3′,5′-dimethylchalcone]
IC50 [1]: 9.99 µM | IC50 [2]: 27.5 µM | IC50 [3]: 14 µM | IC50 at 72 h [4]: 22.6 µM | IC50 [5]: 23.2 µM | IC50 [6]: 26.9 µM | IC50 [7]: 16.4 µM

CCCCCC(=O)Oc1c(C)c(O)c(C(=O)/C=C/c2ccccc2)c(OC)c1C [Compound 2b, 2′-Hydroxy-4′-caproyloxy-6′-methoxy-3′,5′-dimethylchalcone]
IC50 [1]: 24.8 µM | IC50 [2]: 26.6 µM | IC50 [3]: 18.9 µM | IC50 at 72 h [4]: 23.5 µM | IC50 [5]: 21.3 µM | IC50 [6]: 18.1 µM | IC50 [7]: 5.2 µM | Selectivity Index (SI) SH-SY5Y ([7]; ratio of IC50 on normal cell (CL) divided by that on cancer cell): 4.53

COc1c(C)c(O)c(C)c(O)c1C(=O)/C=C/c1ccccc1 [DMC, 2′,4′-Dihydroxy-6′-methoxy-3′,5′-dimethylchalcone]
IC50 [1]: 19.9 µM | IC50 [2]: 38.6 µM | IC50 [3]: 37.6 µM | IC50 at 72 h [4]: 15.6 µM | zone of inhibition at 5 µg/mL (E. coli (ATCC 25922)): 8 mm | IC50 [5]: 29.4 µM | IC50 [6]: 37.6 µM | IC50 [7]: 13.1 µM | zone of inhibition at 5 µg/mL [9]: 8 mm | zone of inhibition at 5 µg/mL (S. aureus (ATCC 25923)): 9 mm
